According to paper PMC4604364 (Antimicrobial Agents and Chemotherapy, 2015):
Converted amounts (≈) assume the structure as drawn.

Experiments:
[1] = tested on: Gram-positive screening panel organisms (S. aureus, Enterococcus spp., S. pneumoniae); assay: MIC ranges over the Gram-positive screening panel; format: cell-based; settings: read-out: MIC range against resistant organisms
[2] = tested on: S. aureus RN450 (wild type, tetracycline susceptible); assay: Microdilution MIC, S. aureus wild type; format: cell-based; settings: Staphylococcus aureus, read-out: MIC, S. aureus wild type
[3] = tested on: E. faecalis JH2-2(pAM211) (ribosome protection, Tet M); assay: Microdilution MIC, E. faecalis Tet M; format: cell-based; settings: Enterococcus faecalis, read-out: MIC, E. faecalis Tet M
[4] = tested on: S. aureus MRSA 5 (MRSA, ribosome protection, Tet M); assay: Microdilution MIC, S. aureus Tet M; format: cell-based; settings: Staphylococcus aureus, read-out: MIC, S. aureus Tet M
[5] = tested on: E. faecalis JH2-2(pMV158) (tetracycline efflux, Tet L); assay: Microdilution MIC, E. faecalis Tet L; format: cell-based; settings: Enterococcus faecalis, read-out: MIC, E. faecalis Tet L
[6] = tested on: E. faecalis JH2-2 (wild type, tetracycline susceptible); assay: Microdilution MIC, E. faecalis wild type; format: cell-based; settings: Enterococcus faecalis, read-out: MIC, E. faecalis wild type
[7] = tested on: S. pneumoniae ATCC 700905 (ribosome protection, Tet M); assay: Microdilution MIC, S. pneumoniae Tet M; format: cell-based; settings: Streptococcus pneumoniae, ATCC700905, read-out: MIC, S. pneumoniae Tet M
[8] = Pharmacokinetics in nonhuman primates; format: in vivo, Cynomolgus monkeys; settings: for AUC / Cmax / Tmax / half-life / bioavailability: cynomolgus monkey, plasma
Summary of the method: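 Cynomolgus monkeys were dosed intravenously (infusion ending at 0.25 h) or orally. Plasma was sampled predose and at 0.25, 0.5, 1, 3, 5, 7, 16 and 24 h. Protein was precipitated with acetonitrile containing 0.1% formic acid, then centrifuged. The supernatant was dried, reconstituted in methanol-water (1:1) and quantified by LC-MS/MS. PK parameters came from noncompartmental analysis.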

[9] = tested on: S. pneumoniae 157E (wild type, tetracycline susceptible); assay: Microdilution MIC, S. pneumoniae wild type; format: cell-based; settings: Streptococcus pneumoniae, read-out: MIC, S. pneumoniae wild type
[10] = tested on: E. faecium 494 (Tet M plus Tet L); assay: Microdilution MIC, E. faecium Tet M + L; format: cell-based; settings: Enterococcus faecium, read-out: MIC, E. faecium Tet M + L
S. aureus MRSA 5 (Tet M) [11] = assay: Serum MIC, S. aureus MRSA 5; format: cell-based; settings: Staphylococcus aureus, read-out: S. aureus MRSA 5 (Tet M) serum MIC, None
S. aureus MRSA 5 (Tet M) [12] = assay: S. aureus MRSA 5 thigh wound infection model in mice; format: in vivo; settings: 24 h after single subcutaneous injection of 20 mg/kg
[13] = tested on: S. aureus RN4250 (tetracycline efflux, Tet K); assay: Microdilution MIC, S. aureus Tet K; format: cell-based; settings: Staphylococcus aureus, read-out: MIC, S. aureus Tet K

| Compound | MIC [2] [µg/mL] | MIC [3] [µg/mL] | MIC [4] [µg/mL] | MIC [5] [µg/mL] | MIC [6] [µg/mL] | MIC [7] [µg/mL] | AUC ([8]; po, 5 mg/kg) [ng·h/mL] | Cmax ([8]; po, 5 mg/kg) [ng/mL] | Tmax ([8]; po, 5 mg/kg) [h] | bioavailability ([8]; po, 5 mg/kg) [%] | half-life ([8]; po, 5 mg/kg) [h] | MIC [9] [µg/mL] | MIC [10] [µg/mL] | MIC (S. aureus MRSA 5 (Tet M) [11]) [µg/mL] | MIC [13] [µg/mL] | AUC ([8]; iv, 5 mg/kg) [ng·h/mL] | Cmax ([8]; iv, 5 mg/kg) [ng/mL] | Tmax ([8]; iv, 5 mg/kg) [h] | half-life ([8]; iv, 5 mg/kg) [h] | reduction of colony count relative to untreated control animals (S. aureus MRSA 5 (Tet M) [12]) [log10] | also measured |
| --- | --- | --- | --- | --- | --- | --- | --- | --- | --- | --- | --- | --- | --- | --- | --- | --- | --- | --- | --- | --- | --- |
| CN(C)c1cc(CNCC(C)(C)C)c(O)c2c1C[C@H]1C[C@H]3[C@H](N(C)C)C(O)=C(C(N)=O)C(=O)[C@@]3(O)C(O)=C1C2=O [Compound 27, 9-neopentylaminomethylminocycline] | 0.25 (≈ 0.449 µM) | 0.5 (≈ 0.898 µM) | 0.25 (≈ 0.449 µM) | 0.5 (≈ 0.898 µM) | 0.25 (≈ 0.449 µM) | < 0.06 | 5300 | 410 | 2.3 | 31 | 11.1 | < 0.06 | 0.5 | 0.25 (≈ 0.449 µM) | 0.25 (≈ 0.449 µM) | – | – | – | – | 2.49 to 3.11 | MIC [1]: 0.06 to 0.5 µg/mL (≈ 0.108 to 0.898 µM); tolerability after intravenous infusion ([8]; Cynomolgus monkeys): well tolerated; AUC ([8]; iv, 2.6 mg/kg): 9000 ng·h/mL; Cmax ([8]; iv, 2.6 mg/kg): 1880 ng/mL; Tmax ([8]; iv, 2.6 mg/kg): 0.2 h; half-life ([8]; iv, 2.6 mg/kg): 14.4 h; oral plasma exposure relative to tigecycline ([8]; oral administration, monkeys): 10 fold |
| CN(C)c1ccc(O)c2c1C[C@H]1C[C@H]3[C@H](N(C)C)C(O)=C(C(N)=O)C(=O)[C@@]3(O)C(O)=C1C2=O [Minocycline, minocycline] | 0.25 (≈ 0.546 µM) | 16 (≈ 35 µM) | 2 (≈ 4.37 µM) | 0.5 (≈ 1.09 µM) | 0.5 (≈ 1.09 µM) | 8 (≈ 17.5 µM) | 22100 | 2200 | 3 | 80 | 7 | < 0.06 | 16 | 2 (≈ 4.37 µM) | 0.5 (≈ 1.09 µM) | 27600 | 14800 | 0.1 | 10.4 | 0.98 | – |
| CN(C)[C@@H]1C(O)=C(C(N)=O)C(=O)[C@@]2(O)C(O)=C3C(=O)c4c(O)cccc4[C@@](C)(O)[C@H]3C[C@@H]12 [Tetracycline, tetracycline] | < 0.06 | > 64 | 32 (≈ 72 µM) | 64 (≈ 144 µM) | 0.25 (≈ 0.563 µM) | 32 (≈ 72 µM) | – | – | – | – | – | < 0.06 | > 64 | – | > 64 | – | – | – | – | – | – |

Continued, in another order:

| MIC [2] [µg/mL] | MIC [3] [µg/mL] | MIC [4] [µg/mL] | MIC [5] [µg/mL] | MIC [6] [µg/mL] | MIC [7] [µg/mL] | AUC ([8]; po, 5 mg/kg) [ng·h/mL] | Cmax ([8]; po, 5 mg/kg) [ng/mL] | Tmax ([8]; po, 5 mg/kg) [h] | bioavailability ([8]; po, 5 mg/kg) [%] | half-life ([8]; po, 5 mg/kg) [h] | MIC [9] [µg/mL] | MIC [10] [µg/mL] | MIC (S. aureus MRSA 5 (Tet M) [11]) [µg/mL] | MIC [13] [µg/mL] | AUC ([8]; iv, 5 mg/kg) [ng·h/mL] | Cmax ([8]; iv, 5 mg/kg) [ng/mL] | Tmax ([8]; iv, 5 mg/kg) [h] | half-life ([8]; iv, 5 mg/kg) [h] | Compound | reduction of colony count relative to untreated control animals (S. aureus MRSA 5 (Tet M) [12]) [log10] | also measured |
| --- | --- | --- | --- | --- | --- | --- | --- | --- | --- | --- | --- | --- | --- | --- | --- | --- | --- | --- | --- | --- | --- |
| 0.25 (≈ 0.427 µM) | 0.5 (≈ 0.854 µM) | 0.25 (≈ 0.427 µM) | 0.5 (≈ 0.854 µM) | 0.5 (≈ 0.854 µM) | < 0.06 | 500 | 40 | 4 | 3.1 | 3.4 | < 0.06 | 0.5 | 0.25 (≈ 0.427 µM) | 0.5 (≈ 0.854 µM) | 16300 | 23200 | 0.2 | 10.9 | CN(C)c1cc(NC(=O)CNC(C)(C)C)c(O)c2c1C[C@H]1C[C@H]3[C@H](N(C)C)C(O)=C(C(N)=O)C(=O)[C@@]3(O)C(O)=C1C2=O [Tigecycline, tigecycline] | – | – |
| 0.5 (≈ 0.345 µM) | 1 (≈ 0.69 µM) | 0.5 (≈ 0.345 µM) | 1 (≈ 0.69 µM) | 1 (≈ 0.69 µM) | 0.25 (≈ 0.173 µM) | – | – | – | – | – | 0.25 (≈ 0.173 µM) | > 64 | 0.5 (≈ 0.345 µM) | 0.25 (≈ 0.173 µM) | – | – | – | – | CN[C@H](CC(C)C)C(=O)N[C@H]1C(=O)N[C@@H](CC(N)=O)C(=O)N[C@H]2C(=O)N[C@H]3C(=O)N[C@H](C(=O)N[C@H](C(=O)O)c4cc(O)cc(O)c4-c4cc3ccc4O)[C@H](O)c3ccc(c(Cl)c3)Oc3cc2cc(c3O[C@@H]2O[C@H](CO)[C@@H](O)[C@H](O)[C@H]2O[C@H]2C[C@](C)(N)[C@H](O)[C@H](C)O2)Oc2ccc(cc2Cl)[C@H]1O [Vancomycin] | – | – |
